Data on 49 compounds can be found in PubChem BioAssay AID624466 (The Scripps Research Institute Molecular Screening Center, 2012).

Out of some 360,000 compounds screened, about 5,400 (1.5%) were called active. The list comes from a sample in which actives are over-represented; it also holds similar structures and randomly drawn compounds. Unmarked numbers belong to inactive results.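 The calls were made as follows: active = inhibition above a per-plate cutoff, the mean inhibition of test compounds on that plate plus 3 SD (cut at about 49% in these data); inactive = the rest.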

Sequence of Trace amine-associated receptor 1 (Homo sapiens) (Q96RJ0 whole entry, looked up, the tested form may be a part): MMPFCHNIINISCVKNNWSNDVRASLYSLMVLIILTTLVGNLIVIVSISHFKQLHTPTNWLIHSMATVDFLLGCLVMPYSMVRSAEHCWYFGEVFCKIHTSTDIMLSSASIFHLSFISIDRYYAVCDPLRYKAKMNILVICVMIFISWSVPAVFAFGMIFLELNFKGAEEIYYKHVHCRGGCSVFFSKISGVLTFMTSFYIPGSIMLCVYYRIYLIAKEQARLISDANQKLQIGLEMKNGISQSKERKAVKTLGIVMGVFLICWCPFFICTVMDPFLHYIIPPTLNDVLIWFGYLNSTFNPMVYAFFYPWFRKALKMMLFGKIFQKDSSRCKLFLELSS

This assay addresses Trace amine-associated receptor 1 (Homo sapiens) (UniProt Q96RJ0). Kind of assay: human TAAR1 antagonists, primary screen, Fluo-8 calcium fluorescence, CHO RD-HGA16 cells (AID 624466).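 Also: 0% = DMSO plus EC80 beta-PEA response and 100% = DMSO alone without agonist.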 Particulars: CHO RD-HGA16 TAAR1, Fluo-8 calcium fluorescence, antagonist; at 3 µM; stronger effect = higher value. The method in brief:
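Test system – hTAAR1-expressing CHO RD-HGA16 cells, Gα16-coupled · Reagent – β-PEA at EC80 concentration, post-compound challenge · Compound dosing – 3 µM, single point · Timing – 140 s kinetic read after compound, 140 s after agonist · Detection – Fluo-8 intracellular calcium dye fluorescence, real-time kinetic reads · Control set – DMSO and EC80 PEA controls · Repeats – n of 1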
Usually inhibition stands for the drop in the measured response relative to a control, in per cent. Take `CN1CCN(C(=O)c2ccc(NC(=O)c3ccc(Br)o3)cc2)CC1`: the inhibition is -4.9%. To `c1ccc(C(=NNc2nc3ccccc3s2)c2ccccn2)cc1` belongs 53.9% (active); to `COc1ccc(CNC(=O)COc2cccnc2[N+](=O)[O-])cc1`, -4.68%. `CCOC(=O)C1=CN(Cc2ccc(Br)cc2)S(=O)(=O)N(C)C1C` (centres undefined): the inhibition is 17.8%.

On to `Nc1ccn([C@@H]2O[C@H](C(=O)N[C@H]3CCCCNC3=O)[C@@H](O)[C@H]2O)c(=O)n1`, for which the inhibition was 21.5%. Then `COC(=O)[C@@]12C[C@@H](CC(=O)NCc3cccc(C(F)(F)F)c3)C(=O)N(Cc3ccco3)C1=CCC(C)(C)C2`, with -43.8%; and `COc1ccc(C(=O)Nc2cc(S(=O)(=O)N3CCCC3)ccc2Cl)cc1`, with 2.12%; and `Cc1cc(C(C)(C)C)oc1C(=O)N(CC(=O)NC1CCCC1)Cc1ccc(Cl)cc1`, with 56.4% (active). As for `CCOC(=O)CNC(=O)N(C)[C@H]1C[C@H]2c3[nH]c4c(-c5ccc6c(c5)OCO6)cccc4c3CCN2C(=O)[C@H]1[C@H](C)O`, the inhibition was 12.4%.

With `O=C1Nc2ccccc2C1=NN=Cc1ccco1`, the inhibition was -11.4%. To `CCCCCCCCN1C(=O)[C@@H](CC(=O)N2CCN(C(=O)OCC)CC2)C[C@@]2(C(=O)OC)C1=C[C@H](C1CCCC1)O[C@@H]2C` belongs -10.4%.

Regarding `COc1ccccc1NC(=O)COC(=O)c1ccccc1SCC(=O)N1CCCC1`, the inhibition is -8.15%. In the case of `COCCNC(=S)Nc1cc(S(=O)(=O)N2CCOCC2)ccc1N1CCCCC1`, the inhibition is -23.6%. Then `COCOCCn1cc(CN2CCS(=O)(=O)N(Cc3ccc(-c4cccc(N(C)C)c4)cc3)C(CC(C)C)C2=O)nn1` (centres undefined), with 1.52%; and `COc1ccc2[nH]cc(/C=C(/C#N)S(=O)(=O)c3ccccc3)c2c1`, with 51% (active); and `CC(=O)N(C)c1ccc(NC(=O)Nc2cccc3ccccc23)cc1`, with -1.56%. As to `COc1ccc(-c2cc(C(=O)N(C)Cc3ccccc3)c3ccccc3n2)cc1`, the inhibition was 62.6% (active). To `CCOc1ccc(C(=O)Nc2ccc(CN3CCOCC3)cc2)cc1Cl` belongs 3.95%; to `O=C(C1=C[C@H](C2CC2)C[C@H](OCc2ccc(CO)cc2)O1)N1CCN(Cc2ccccc2)CC1`, 1.78%; to `CC(C)(C)Nc1c(N)c(=O)oc2ccccc12`, 15%. Then `O=C(O)c1ccc(S(=O)(=O)c2ccccc2)s1`, with 7.73%; and `CSCc1ccc(C(=O)Nc2cc(C)cc(C)c2)cc1`, with 16.7%; and `CCOC(=O)[C@]12CCCC=C1N(CCC1=CCCCC1)C(=O)[C@H](CC(=O)N1CCOCC1)C2`, with -9.23%. As for `COC(=O)[C@H](CC(C)C)NS(=O)(=O)c1c(F)cccc1F`, the inhibition is -8.02%. Consider `Cc1nnc(SCC(=O)NC(=O)NC2CCCC2)n1N`, for which the inhibition is -8.31%. Consider `Cc1nnsc1S(=O)(=O)Cc1ccccc1Cl`, for which the inhibition was -3.1%. To `CC(C)(C)n1ncc2c(=O)n(Cc3c(Cl)cccc3Br)cnc21` belongs 58.1% (active).

With `CC(=O)OCCN(CCCn1c(-c2ccncc2)nc2ccccc21)c1nc(-c2ccc(C)cc2)cs1`, the inhibition was 53.5% (active). Take `O=C(OCC(=O)N1CCOCC1)c1ccc2ccccc2c1`: the inhibition was -11.6%. To `CCO[C@H]1OC(C(=O)NCc2ccccc2)=C[C@@H](c2coc3ccccc3c2=O)[C@@H]1CCCO` belongs 1.58%. To `c1ccc2c(c1)OCC(CNc1ncnc3nc[nH]c13)O2` (centres undefined) belongs 105% (active); to `N#Cc1ccc(C(c2nnnn2CCc2ccccc2)N2CCCCCC2)cc1` (centres undefined), 19.8%. Then `CC(C)c1ccc(OCC(O)Cn2cnc3ccccc32)cc1` (centres undefined), with -0.64%; and `Cn1cccc1C(=O)OCC(=O)c1ccc(Br)s1`, with -0.72%; and `CCOc1ccc(N(C)S(=O)(=O)c2cnc[nH]2)cc1`, with -13.2%. As for `O=C(COC(=O)c1cc(S(=O)(=O)N2CCOCC2)ccc1Cl)NCCc1ccccc1`, the inhibition was -6.27%. For `Cc1c(C(=O)NCCCc2ccccc2)cccc1[N+](=O)[O-]`, the inhibition is 1.14%. As for `O=C(CCl)Nc1ccc(Sc2ccc(NC(=O)CCl)cc2)cc1`, the inhibition is 21.9%. To `CN(C)c1ccc(C=NCCc2ccc(S(N)(=O)=O)cc2)cc1` belongs -1.3%. Then `C=CCC[C@@H](Cc1ccc(F)cc1)C(=O)OC[C@@H](C)NC(=O)[C@H](CC=C)CC(=O)N(CCO)Cc1ccccc1`, with 46.1%; and `COC(=O)C1=C(C(=O)OC)C2C=C(C(C)C)C1C(=O)C2(C)O` (centres undefined), with -37.3%. To `COC(=O)[C@@]1(Sc2ccc(C)cc2)CC(=O)N(c2cccc(SC)c2)[C@@H]1c1ccccc1` belongs 67.8% (active); to `CC(=O)C[C@@H]1OC[C@H](C)N1S(=O)(=O)c1ccc(C)cc1`, -22.5%. Consider `CCOC(=O)/C=C/c1ccccc1O`, for which the inhibition was -4.54%. To `O=C(CSc1nc2ccccc2c(=O)n1CCCO)N1CCc2ccccc21` belongs -4.55%; to `O=C(Nc1ccc(Br)cc1)C1CCC(=O)N1Cc1ccccc1Cl` (centres undefined), 11.4%; to `COC(=O)[C@]12C[C@H](CC(=O)N3CCN(C(=O)C4CC4)CC3)C(=O)N(Cc3ccc4c(c3)OCO4)C1=C[C@H](C(C)(C)C)O[C@@H]2C`, 1.35%. In the case of `Cc1nc(N2CCN(c3ccccn3)CC2)c2c(C)c(C(=O)Nc3ccc(F)cc3)sc2n1`, the inhibition was 58% (active).

In the case of `CCOC(=O)c1c(N)c(C#N)nn1-c1ccccc1C(=O)OC`, the inhibition was 5.89%.
